One test deals with D(1A) dopamine receptor (Rattus norvegicus, UniProt P18901). The test is described as follows: Binding Affinity was determined against Dopamine receptor D1 in rat striatal membranes using [3H]- SCH 23390 radioligand. It is filed as cell membranes, Striatum, Membrane. Summed up: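 Competition binding with rat striatal membranes as tissue source, reported as pKi. The labelled site is the D1-like family (D1 and D5 subtypes), not D1 alone. All compounds were tested as racemates.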

Another test has as its target D(2) dopamine receptor (Rattus norvegicus, UniProt P61169). The test is described as follows: Binding Affinity was determined against Dopamine receptor D2 in rat striatal membranes using [3H]- spiperone radioligand. It is filed as cell membranes, Striatum, Membrane.

pKi: −log10 of the molar value.

The term pKi denotes the negative decadic logarithm of the Ki, by convention in mol/L. A higher pKi goes with a small Ki.

Chain of D(1A) dopamine receptor (P18901 whole entry): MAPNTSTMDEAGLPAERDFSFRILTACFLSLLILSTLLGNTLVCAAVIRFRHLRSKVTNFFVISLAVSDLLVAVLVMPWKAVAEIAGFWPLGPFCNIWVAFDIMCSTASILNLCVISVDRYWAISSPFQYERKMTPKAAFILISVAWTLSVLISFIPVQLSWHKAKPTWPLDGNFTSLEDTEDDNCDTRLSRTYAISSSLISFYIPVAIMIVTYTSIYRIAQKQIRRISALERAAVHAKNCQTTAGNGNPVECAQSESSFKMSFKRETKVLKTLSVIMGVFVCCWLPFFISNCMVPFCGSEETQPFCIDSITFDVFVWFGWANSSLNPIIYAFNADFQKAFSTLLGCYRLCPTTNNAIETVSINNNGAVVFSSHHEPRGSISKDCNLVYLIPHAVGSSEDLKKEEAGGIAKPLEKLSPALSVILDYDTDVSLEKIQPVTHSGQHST
Chain of D(2) dopamine receptor (P61169 whole entry): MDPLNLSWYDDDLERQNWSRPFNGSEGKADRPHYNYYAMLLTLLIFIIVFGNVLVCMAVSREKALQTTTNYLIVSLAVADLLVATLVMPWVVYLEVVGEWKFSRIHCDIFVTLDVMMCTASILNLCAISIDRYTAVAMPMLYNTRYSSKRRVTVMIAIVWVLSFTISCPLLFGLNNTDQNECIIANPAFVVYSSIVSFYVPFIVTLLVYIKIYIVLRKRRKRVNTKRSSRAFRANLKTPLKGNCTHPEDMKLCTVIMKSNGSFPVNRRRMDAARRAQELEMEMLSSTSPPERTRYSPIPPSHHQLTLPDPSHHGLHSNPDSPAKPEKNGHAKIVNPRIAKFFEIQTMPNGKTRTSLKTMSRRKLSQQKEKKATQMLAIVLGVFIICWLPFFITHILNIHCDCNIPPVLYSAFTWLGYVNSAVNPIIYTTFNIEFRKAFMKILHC

`CCN1CCc2cc(O)cc3c2C1Cc1ccccc1O3` (centres undefined): the pKi at D(1A) dopamine receptor is 5.46; at D(2) dopamine receptor, 5.19.
In the case of `CCCN1CCc2c(Br)ccc3c2C1Cc1cc(OC)ccc1O3` (centres undefined), the results for the pKi at D(1A) dopamine receptor and at D(2) dopamine receptor were 5.61 and less than 5.00, respectively.
For the compound `CCN1CCc2cc(Br)cc(OC)c2C1Cc1ccccc1O` (centres undefined), the negative-log Ki (pKi) is 5.25 at D(1A) dopamine receptor and 5.66 at D(2) dopamine receptor.
For the compound `CCCN1CCc2cc(OC)cc3c2C1Cc1ccccc1O3` (centres undefined), the results for the pKi on D(1A) dopamine receptor and at D(2) dopamine receptor were less than 5.00 and 5.46, respectively.
`CCN1CCc2cc(OC)cc3c2C1Cc1ccccc1O3` (centres undefined): the pKi on D(1A) dopamine receptor was less than 5.00; at D(2) dopamine receptor it was 5.07.
`CCN1CCc2c(Br)ccc(O)c2C1Cc1cc(OC)ccc1Br` (centres undefined): the results for the pKi at D(1A) dopamine receptor and at D(2) dopamine receptor were 5.81 and less than 5.00, respectively.
Regarding `CN1CCc2cccc3c2C1Cc1cc(O)ccc1O3` (centres undefined), the negative logarithm of the Ki (pKi) was 5.32 at D(1A) dopamine receptor and 6.14 at D(2) dopamine receptor.
For the compound `COc1cc(Br)c2c(c1)CCN(C)C2Cc1ccccc1O` (centres undefined), the negative-log Ki (pKi) was 4.93 on D(1A) dopamine receptor and 5.15 on D(2) dopamine receptor.
In the case of `COc1ccc2c(c1)CC1c3c(cccc3O2)CCN1C` (centres undefined), the pKi is 5.28 at D(1A) dopamine receptor and 5.91 on D(2) dopamine receptor.
`COc1ccc(Br)c(CC2c3c(O)ccc(Br)c3CCN2C)c1` (centres undefined): the pKi on D(1A) dopamine receptor is 6.41; on D(2) dopamine receptor, less than 5.00.
`CCCN1CCc2cc(O)cc3c2C1Cc1ccccc1O3` (centres undefined): the pKi on D(1A) dopamine receptor and on D(2) dopamine receptor was less than 5.00 each time.
`COc1cc2c3c(c1)Oc1ccccc1CC3N(C)CC2` (centres undefined): the negative logarithm of the Ki (pKi) at D(1A) dopamine receptor was 5.37; on D(2) dopamine receptor it was 5.03.
Take `CCN1CCc2cc(OC)cc(Br)c2C1Cc1ccccc1O` (centres undefined): the values for the pKi on D(1A) dopamine receptor and at D(2) dopamine receptor were 5.52 and 5.51, respectively.
The matching figures for `CCN1CCc2cccc3c2C1Cc1cc(O)ccc1O3` (centres undefined): 5.17 and less than 5.00.
`CN1CCc2cc(O)cc3c2C1Cc1ccccc1O3` (centres undefined): the figures for the pKi at D(1A) dopamine receptor and on D(2) dopamine receptor were 5.54 and 6.56, respectively.
With `CCN1CCc2cccc3c2C1Cc1cc(OC)ccc1O3` (centres undefined), the figures for the pKi on D(1A) dopamine receptor and on D(2) dopamine receptor were less than 5.00 and 5.73, respectively.
With `CCCN1CCc2cccc3c2C1Cc1cc(OC)ccc1O3` (centres undefined), the negative-log Ki (pKi) on D(1A) dopamine receptor is 5.41; at D(2) dopamine receptor, less than 5.00.
As for `CCN1CCc2c(Br)ccc3c2C1Cc1cc(OC)ccc1O3` (centres undefined), the values for the pKi at D(1A) dopamine receptor and on D(2) dopamine receptor were 5.46 and less than 5.00, respectively.
`COc1cc(Br)cc2c1C(Cc1ccccc1O)N(C)CC2` (centres undefined): the pKi is 5.77 on D(1A) dopamine receptor and 5.74 on D(2) dopamine receptor.
Turning to `CCCN1CCc2cccc3c2C1Cc1cc(O)ccc1O3` (centres undefined), the pKi on D(1A) dopamine receptor and on D(2) dopamine receptor was less than 5.00 throughout.
In the case of `COc1ccc2c(c1)CC1c3c(ccc(Br)c3CCN1C)O2` (centres undefined), the pKi is 5.12 on D(1A) dopamine receptor and 6.07 on D(2) dopamine receptor.
For `CCCN1CCc2c(Br)ccc(O)c2C1Cc1cc(OC)ccc1Br` (centres undefined), the results for the negative logarithm of the Ki (pKi) at D(1A) dopamine receptor and on D(2) dopamine receptor were 5.13 and less than 5.00, respectively.

For the origin of these results see ChEMBL document CHEMBL1133094 (J Med Chem, 2000).
